# An excerpt weighted towards active compounds, which were near 4.5% of everything screened.
# p97 ATPase inh = inhibitors of human p97 ATPase, primary screen, biochemical; Transitional endoplasmic reticulum ATPase (Homo sapiens), P55072; recombinant p97 ATPase, Kinase-Glo ATP luminescence, 3 h; inhibition, % at 8 µM; actives 0.42% (n = 220,000); AID 1481, 2009; in the data active = inhibition above about 15%
# Target sequence (P55072 whole entry, looked up): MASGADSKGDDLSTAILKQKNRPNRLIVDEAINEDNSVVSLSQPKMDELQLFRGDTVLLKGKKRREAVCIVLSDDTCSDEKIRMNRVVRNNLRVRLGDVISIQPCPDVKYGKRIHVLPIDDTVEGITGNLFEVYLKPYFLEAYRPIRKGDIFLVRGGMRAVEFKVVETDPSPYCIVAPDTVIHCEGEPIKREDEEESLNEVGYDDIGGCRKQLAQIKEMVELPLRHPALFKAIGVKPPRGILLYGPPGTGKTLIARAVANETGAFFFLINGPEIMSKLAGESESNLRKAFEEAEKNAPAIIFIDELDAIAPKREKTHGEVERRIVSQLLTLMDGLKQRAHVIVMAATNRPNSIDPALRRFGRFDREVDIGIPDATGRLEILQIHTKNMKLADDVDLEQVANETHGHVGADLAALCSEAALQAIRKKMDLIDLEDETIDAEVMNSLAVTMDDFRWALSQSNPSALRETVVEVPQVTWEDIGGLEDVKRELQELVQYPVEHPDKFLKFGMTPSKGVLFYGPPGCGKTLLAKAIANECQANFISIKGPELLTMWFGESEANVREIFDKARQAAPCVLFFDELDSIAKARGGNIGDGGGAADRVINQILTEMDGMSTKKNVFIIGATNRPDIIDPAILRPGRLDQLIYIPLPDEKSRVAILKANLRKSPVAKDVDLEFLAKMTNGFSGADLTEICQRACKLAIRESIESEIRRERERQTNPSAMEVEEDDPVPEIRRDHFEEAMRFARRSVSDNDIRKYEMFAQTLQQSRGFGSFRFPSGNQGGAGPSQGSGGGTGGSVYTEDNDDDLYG
# NS3 helicase inh = inhibitors of HCV NS3 helicase, primary screen, biochemical, Cy5 molecular beacon fluorescence; Hepatitis C virus NS3 helicase; NS3 helicase DNA unwinding; inhibition, % at 10.9 µM; actives 0.56% (n = 290,000);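 active = inhibition above the mean of all tested compounds plus 3 SD, set per campaign, cut at about 35% in these data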
#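 Assay system: hepatitis C virus NS3 helicase domain fragment enzyme. Also added: annealed dual-labelled DNA beacon duplex, ATP-started. Timing: 1 h reaction at 25 °C, ATP-initiated. Technique: Cy5 fluorescence at 0 and 60 min, beacon hairpin quenching. Evaluation: % inhibition of unwinding. Replication: one well per compound.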
# XBP1 UPR activ = activators of adaptive XBP1 UPR arm, primary screen, cell-based, CHO-XBP1 luciferase reporter, luminescence, uHTS; IRE1-XBP1 UPR activation; percent of tunicamycin response, DMSO as zero; activation, % at 20 µM; actives 0.33% (n = 330,000);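 active = versus positive control, 20 µM dose yields 30% or more activation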
#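 Material: CHO cell line with stable XBP1 luciferase reporter; buffer or medium: F12 medium containing 10% fetal bovine serum; compound: single point, 20 µM final compound, 1% DMSO; incubation: 6 h treatment, 37 °C; measured by: glow luminescence from Steady-Glo reagent; evaluation: activation, % of tunicamycin; control set: tunicamycin high, DMSO low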
# CHOP UPR activ = activators of apoptotic CHOP UPR arm, primary screen, cell-based, CHO-CHOP luciferase reporter, luminescence, uHTS; actives 0.34% (n = 330,000); UPR activation; percent of tunicamycin response over DMSO baseline; activation, % at 10 µM;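 active = at 10 µM dose, activation of 40% or more, normalized to positive control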
#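 System: CHO-CHOP luciferase reporter cell line; amount: 500 cells/well; buffer or medium: F12 medium containing 10% fetal bovine serum; incubation: 6 h compound exposure at 37 °C after overnight seeding; measured by: luciferase luminescence after 10 min with Steady-Glo reagent; evaluation: % reporter activation, DMSO baseline versus tunicamycin full activation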
# CHOP inh = inhibitors of CHOP promoter induction, primary screen, cell-based, unfolded protein response, luciferase reporter; CHO-K1 CHOP-promoter luciferase, tunicamycin-induced, 15-18 h; inhibition, % at 10 µM; actives 3.8% (n = 220,000);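 active = compounds that reduced the stress-induced luciferase reporter signal by more than about 70% of percent inhibition, limit read from the data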
# M18AAP inhibitor = PfM18AAP inhibitors, malaria aminopeptidase, primary screen, biochemical, QFRET, recombinant enzyme. M18 aspartyl aminopeptidase (Plasmodium falciparum 3D7). H-Glu-NHMec fluorogenic cleavage. inhibition, % at 7.35 µM. actives 1.2% (n = 290,000). AID 1822, 2009;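 active = inhibition above the campaign mean inhibition over all tested compounds plus 3 SD, cut at about 28% in these data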
# NS3 helicase cf = HCV NS3 helicase inhibitors, retest, confirmation, biochemical, Cy5 molecular beacon fluorescence, triplicate. NS3 helicase DNA unwinding. shares compounds with NS3 helicase inh. actives 31% (n = 1,600). inhibition, % at 10.9 µM;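 active = inhibition above the mean of all tested compounds plus 3 SD, cutoff set per campaign, cut at about 36% in these data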
# FID counter trip = compounds displacing fluorescent DNA intercalator, artefact control for HCV NS3 helicase inhibitor project, biochemical, FID fluorescence, triplicate | shares compounds with NS3 helicase inh | DNA fluorescent intercalator displacement | inhibition, % at 7.9 µM | actives 4% (n = 1,600); in the data active = inhibition above about 37%;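 also: higher means more displacement of ethidium bromide from the DNA hairpin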
# Numbers stand for hits; – = inactive; · = no result shown.
SMILES,p97 ATPase inh,NS3 helicase inh,XBP1 UPR activ,CHOP UPR activ,CHOP inh,M18AAP inhibitor,NS3 helicase cf,FID counter trip
O=C(N/N=C/c1cc([N+](=O)[O-])ccc1O)c1cccc2ccccc12,·,40,–,–,·,–,–,–
CCCCCOC(=O)c1[nH]c2c(c1C)C(=O)CC(c1ccco1)C2 (configuration not stated),–,41,–,–,·,–,–,–
O=C(O)CN1C(=O)/C(=C\c2cc(Br)ccc2OCc2ccc(Cl)cc2Cl)SC1=S,·,76,–,–,·,–,86,52
COc1cccc(CNC(=O)CCc2nc3cc(S(=O)(=O)N4CCOCC4)ccc3n2C)c1,·,·,–,–,·,·,·,·
O=C1OCC(c2ccccc2)=C1c1ccccc1,·,–,–,–,·,–,·,·
CCN(CCO)c1nc(SC)nc2c1sc1nc(-c3ccco3)c3c(c12)CCC3,–,36,–,–,–,–,81,–
COc1ccc(S(=O)(=O)n2nc(C)cc2C)cc1OC,·,–,–,–,·,–,·,·
N=c1c(S(=O)(=O)c2ccccc2)cc2c(=O)n3ccccc3nc2n1Cc1ccco1,–,36.8,–,–,·,–,–,–
CCOc1cc(C(=O)Nc2ccc(N3CCN(S(C)(=O)=O)CC3)cc2)cc(OCC)c1OCC,–,39.1,–,–,–,–,–,–
Cc1ccc(NS(=O)(=O)c2ccc(C(=O)NCc3ccc(S(N)(=O)=O)cc3)cc2)cc1,·,·,–,–,·,·,·,·
CCc1ccc(S(=O)(=O)NCCc2csc(-c3ccccc3)n2)s1,–,–,–,–,–,–,·,·
Cc1ccc(C)c(NS(=O)(=O)c2ccc3[nH]c(=O)oc3c2)c1,–,–,–,–,–,–,·,·
Cc1cc2c(n1-c1ccc(C(=O)O)cc1)CCCCC2,·,54,–,–,·,–,71,–
O=C(Nc1cccc(-n2cnnn2)c1)c1ccccc1Br,·,53.2,–,–,·,–,–,–
O=C(NCC1CCCCC1)c1cccc(Br)c1,·,–,–,–,·,–,·,·
CCOc1ccc(CCNC(=O)COC(=O)c2ccc[nH]c2=O)cc1OCC,·,·,–,–,·,·,·,·
CCn1cc(CN2CCC(C(=O)Nc3cccc(-c4cccc(OC)c4)c3)CC2)c(C)n1,·,–,–,–,·,–,·,·
CCOc1ccc(S(=O)(=O)NC2CCCCCC2)cc1,–,–,–,–,–,–,·,·
O=C(CSc1nnc(-c2ccc(O)cc2)n1-c1ccccc1)CC(=O)Nc1ccccc1,–,36.7,–,–,–,32.8,–,–
O=C(O)c1[nH]c2ccccc2c1C(c1ccccc1)c1c(C(=O)O)[nH]c2ccccc12,·,–,–,–,·,–,·,·
COc1ccc(-c2nc(CSCC(=O)N3CCc4ccccc4C3)c(C)o2)cc1OC,–,–,–,–,–,–,·,·
Cn1c(-c2ccco2)n[nH]c1=S,–,–,–,–,–,–,·,·
Cc1cc(/C=N/NC(=O)C(O)(c2ccccc2)c2ccccc2)c(C)n1-c1cccc(C(=O)O)c1,–,51,–,–,–,–,72,–
O=c1c2ccccc2[nH]c(=S)n1C1CCCCC1,–,–,–,–,–,–,·,·
O=C(O)/C=C/c1ccc2c(-c3ccccc3)onc2c1,–,54,–,–,–,–,–,–
SMILES,p97 ATPase inh,NS3 helicase inh,XBP1 UPR activ,CHOP UPR activ,CHOP inh,M18AAP inhibitor,NS3 helicase cf,FID counter trip
CCOC(=O)C1CCCN(C(=O)CCNS(=O)(=O)c2cc(Br)cnc2N)C1 (configuration not stated),·,–,–,–,·,–,·,·
O=C(CCC1CCN(Cc2ccc(C#CCCO)cc2)CC1)NC1CC1,·,–,–,–,·,–,·,·
COc1ccc(/C=C/c2nc(-c3ccccc3O)n(-c3ccccc3)n2)cc1,–,–,–,–,–,–,·,·
CCOC(=O)c1ccc2c(c1)C1C=CCC1C(C(=O)O)N2 (configuration not stated),–,39,–,–,–,–,91,–
NC(Cc1ccccc1)C(=O)N1CCCCC1 (configuration not stated),·,–,–,–,·,–,·,·
COCCN(C(=O)CNC(=O)c1ccco1)C(C(=O)NC1CCCC1)c1ccc(OC)cc1 (configuration not stated),·,43.9,–,–,·,–,–,–
Cc1ccc(C(=O)/C=C/c2ccc3c(c2)OCCO3)c(O)c1,–,–,–,–,–,–,·,·
COC(=O)c1c(NC(C)=O)sc2c1CCCCC2,–,–,–,–,–,–,·,·
CC(C)(C)c1ccc(S(=O)(=O)/N=C2\C=C(NS(=O)(=O)c3ccccc3)C(=O)c3ccccc32)cc1,·,43.4,–,–,·,–,82.0,60.3
O=S(=O)(O)c1nc2ccccc2n1Cc1cccc2ccccc12,–,43,–,–,–,–,62,–
COc1ccc(OC)c(Nc2nc(N)c([N+](=O)[O-])c(N3CCOCC3)n2)c1,·,–,–,–,·,–,·,·
CCOC(=O)c1ccccc1NC(=O)CSc1nc(N)cc(N)n1,–,–,–,–,–,–,·,·
O=C1Cc2ccccc2C(=O)N1c1cccc(Cl)c1,·,37,–,–,·,–,–,–
O=C(c1ccco1)[C@@H]1[C@@H]2C(=O)N(c3ccc(F)cc3)C(=O)[C@@H]2C2c3ccccc3C=CN21 (some centres not stated),–,43,–,–,–,–,–,–
CCc1nnc(NC(=O)Cn2nc(-c3ccc(OC)c(OC)c3)ccc2=O)s1,–,–,–,–,–,–,·,·
COc1ccc(CCNC(=O)C(=O)NCC2OCCN2S(=O)(=O)c2ccccc2)cc1 (configuration not stated),·,37.1,–,–,·,–,–,–
COc1cc(OC)cc(C(=O)NCC(=O)OCC(=O)NCc2ccco2)c1,·,·,–,–,·,·,·,·
Cn1cccc1Cc1nnc(SCC(=O)NCc2ccco2)n1-c1ccc(F)cc1,–,39.0,–,–,–,–,–,–
CC(C)NC(=S)NC(=O)c1ccc(Cl)cc1Cl,–,–,–,–,–,–,·,·
COc1ccc(CNC(=O)NC(C)(C)c2cccc(C(C)(C)NC(=O)NCc3ccc(OC)cc3)c2)cc1,–,–,–,–,–,–,·,·

# Screening results from PubChem BioAssay.
